From PubChem
M1 ag: M1 muscarinic receptor agonism. B-score at 10 µM. CHO-M1 cells, Fluo-4 calcium fluorescence, agonist mode; stronger effect = higher value. hit rate 3% among 64,000. AID 626;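 active = fluorescence rise, raw or as B-score row- and column-corrected plate score, outside the 99.7% band of its plate's samples, either direction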
M1 antagonist: antagonists of rat M1 muscarinic receptor; P08482; CHO-M1 cells, Fluo-4 calcium, ACh EC80 antagonist mode; stronger effect = lower value; B-score at 10 µM; hit rate 3.4% among 64,000; AID 628;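 active = calcium fluorescence response, raw or row-and-column corrected B-score, differing from the plate sample mean either way at a set confidence level, mostly lower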
Jurkat tox 60K: cytotoxicity toward Jurkat cells | hit rate 1.2% among 56,000 | inhibition, % at 4 µM | Jurkat E6.1 viability, ATP luminescence, 48 h;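 active = inhibition above the mean inhibition of all tested compounds plus 3 SD, cut at about 28% in these data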
S1P3 agonist: S1P3 (human) receptor agonism; hit rate 0.1% among 60,000; Q99500; S1P3 NFAT-BLA reporter cells, FRET ratio; relative to 1 µM S1P, basal subtracted; activation, % at 4.5 µM;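 active = activation above the screen-wide mean plus 3 SD, cut at about 4.5% in these data, passing the limit was not always enough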
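Assay system: stable CHO line with human S1P3, Gα16, NFAT-BLA reporter; Detection: FRET β-lactamase substrate fluorescence, excitation 405 nm, 460/535 nm emission ratio, background-subtracted; Read-out: percent activation versus median 1 µM S1P response, basal-subtracted, per plate; Incubation: cells plated overnight, compound 4 h 37 °C, substrate 2 h RT.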
JNK3 blocker: blocks human JNK3 kinase activity; P53779; purified JNK3 kinase activity, HTS; inhibition, % at 8 µM; hit rate 0.61% among 60,000; AID 746; in the data active = inhibition above about 17%;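 note: 0% = DMSO and 100% = reference inhibitor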
S1P1 ag pot: S1P1 (human) agonism or agonism potentiation. P21453. S1P1 CRE-bla cells, forskolin, beta-lactamase FRET, potentiator mode; S1P1 agonist co-added at EC20, 2 nM; 100% = saturating reference agonist, 0% = basal. activation, % at 9.5 µM. hit rate 0.57% among 56,000;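 active = activation above a cutoff set at the mean activation of all tested compounds plus 3 SD, cut at about 54% in these data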;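 note: forskolin at 4 µM as EC80 and the EC20 agonist is SEW2871; 100% = SEW2871 at its EC100 plus forskolin at EC80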
Target sequence (P21453 whole entry, looked up): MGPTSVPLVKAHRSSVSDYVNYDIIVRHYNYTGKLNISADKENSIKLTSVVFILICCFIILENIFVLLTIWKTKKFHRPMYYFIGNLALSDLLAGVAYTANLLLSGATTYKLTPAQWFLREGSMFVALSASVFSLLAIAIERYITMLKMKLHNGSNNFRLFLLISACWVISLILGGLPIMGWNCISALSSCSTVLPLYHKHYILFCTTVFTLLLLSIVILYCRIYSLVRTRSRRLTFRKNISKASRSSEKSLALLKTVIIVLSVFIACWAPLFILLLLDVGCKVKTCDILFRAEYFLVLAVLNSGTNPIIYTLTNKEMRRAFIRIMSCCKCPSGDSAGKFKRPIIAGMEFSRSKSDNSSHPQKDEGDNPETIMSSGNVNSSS
M1 agonist conf: rat M1 muscarinic agonism, confirmation. shares compounds with M1 ag. CHO-M1 cells, Fluo-4 calcium fluorescence, agonist mode; actives lie on both sides. fluorescence change (max-min) at 10 µM. hit rate 19% among 1,700. AID 1488;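 active = fluorescence change differs from the solvent-only DMSO control mean at a set confidence level in both duplicate runs; inconclusive = differs from solvent-only control mean in just one of two runs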;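 note: an EC20 dose of acetylcholine follows compound addition during the same imaging run; raw fluorescence intensity difference in instrument units with no normalization to controls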
M4 ag counter: counter-screen for M1 agonists: activity at rat M4 receptor | shares compounds with M1 ag | CHO M4/Gqi5 cells, Fluo-4 calcium fluorescence, agonist mode; actives lie on both sides | fluorescence change (max-min) at 10 µM | hit rate 9% among 1,700;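 active = fluorescence change differing from the plate's solvent-only control wells at 99.7% confidence in both duplicates, whether higher or lower; inconclusive = differs from solvent controls in only one of two duplicates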
Numbers without * were called inactive. A selection: hits, their analogues and other compounds. The true share with any hit is near 7.4%.

Screening COc1ccccc1Oc1c(C)oc2cc(OC(=O)c3ccco3)ccc2c1=O returned M1 ag 2.3, M1 antagonist 1.4, Jurkat tox 60K 2, S1P3 agonist -2, JNK3 blocker -2 and S1P1 ag pot -8.
COc1ccccc1-n1c(SCC(=O)N2CCCC2)nc2cccnc21 was read as M1 ag 0.17, M1 antagonist -0.029, Jurkat tox 60K 0, S1P3 agonist -1, JNK3 blocker -9 and S1P1 ag pot -8.
Screening CCOC(=O)CCS(=O)(=O)c1nc(-c2ccccc2)cc(C(F)(F)F)n1 returned M1 ag 0.86, M1 antagonist 0.0097, Jurkat tox 60K 68*, S1P3 agonist -1 and JNK3 blocker 11.
COc1ccc(N(CC(=O)NC2CCCC2)C(=O)Cn2nnc(-c3ccc(C)cc3)n2)cc1OC was read as M1 ag 13*, M1 antagonist 0.022, Jurkat tox 60K -2, S1P3 agonist -1, JNK3 blocker -4, S1P1 ag pot 6, M1 agonist conf inconclusive and M4 ag counter -59.
O=C(Nc1cnc2ccccc2c1)c1cccc(-n2cnnn2)c1 was read as M1 ag 4.4*, M1 antagonist -1, Jurkat tox 60K -8, S1P3 agonist 0, JNK3 blocker 4, S1P1 ag pot 6, M1 agonist conf inconclusive and M4 ag counter -35.
Screening CCC(Oc1ccccc1)C(=O)N1CC(C)CC(C)C1 (stereo not drawn) returned M1 ag 0, M1 antagonist 0, Jurkat tox 60K 0, S1P3 agonist 0, JNK3 blocker 7 and S1P1 ag pot 3.
`CCOC(=O)C1=C(C)N(c2ccccc2)C(=O)C1CC(=O)O` (stereo not drawn) gave M1 ag 0.0098, M1 antagonist 0.58, Jurkat tox 60K -3, S1P3 agonist 0, JNK3 blocker -7 and S1P1 ag pot 9.
O=C(NCc1ccccc1)NC1(C(=O)N2CCN(c3ccccc3)CC2)CCCCC1 was read as M1 ag -0.37, M1 antagonist 0.15, Jurkat tox 60K -3, S1P3 agonist 0, JNK3 blocker 0 and S1P1 ag pot -4.
c1ccc(-c2noc(CN3CCN(c4ccccc4)CC3)n2)cc1 was read as M1 ag -0.3, M1 antagonist -0.23, Jurkat tox 60K 0, S1P3 agonist -1, JNK3 blocker 4 and S1P1 ag pot -7.
For O=S(=O)(Nc1ccc2nc(C(F)(F)F)[nH]c2c1)c1ccccc1 the results were M1 ag 2.4*, M1 antagonist -0.22, Jurkat tox 60K 6, S1P3 agonist -1, JNK3 blocker -1, M1 agonist conf -20 and M4 ag counter -32.
Screening O=C(CSc1nnc(-c2ccccn2)n1Cc1ccccc1)Nc1ccc2c(c1)OCO2 returned M1 ag -1.5, M1 antagonist 1.5, Jurkat tox 60K 10, S1P3 agonist -1, JNK3 blocker 7 and S1P1 ag pot 19.
Screening O=c1c2ccccc2c(/C=N/n2cnnc2)c(O)n1-c1ccccc1F returned M1 ag 55*, M1 antagonist -0.12, Jurkat tox 60K -5, S1P3 agonist 1, JNK3 blocker -2, S1P1 ag pot 21, M1 agonist conf 350* and M4 ag counter 698*.
NC(=O)c1c(NC(=O)CSc2nnc(Cc3ccccc3)n2Cc2ccco2)sc2c1CCC2 was read as M1 ag 7.3*, M1 antagonist -1.8, Jurkat tox 60K 4, S1P3 agonist 0, JNK3 blocker 5, S1P1 ag pot 17, M1 agonist conf -14 and M4 ag counter -22.
COc1cccc(Nc2nc(=O)[nH]nc2C)c1 was read as M1 ag -0.086, M1 antagonist -0.32, Jurkat tox 60K -4, S1P3 agonist -2, JNK3 blocker -4 and S1P1 ag pot 17.
COc1ccc(C2CC(=O)C(C=NCCN3CCNCC3)=C(O)C2)cc1OC (stereo not drawn) was read as M1 ag -1.8, M1 antagonist -1, Jurkat tox 60K 6, S1P3 agonist -2, JNK3 blocker 2 and S1P1 ag pot -5.
